Experimental data published in ChEMBL document CHEMBL2413060, “Synthesis, biological evaluation and molecular docking studies of some pyrimidine derivatives” (2013).
In brackets after ≈: the same amount, converted by molar mass.

How the values were obtained:
Assay type in all cases: functional
Shigella flexneri [1] = experiment: Antibacterial activity against Shigella flexneri ATCC 15391 assessed as diameter of inhibition zone at 1 mg/ml after 24 hrs by cup diffusion method (reference value: 17 mm); conditions: ATCC 15391, 24 h, read-out: DIZ
Pseudomonas aeruginosa [2] = experiment: Antibacterial activity against Pseudomonas aeruginosa ATCC 9027 assessed as diameter of inhibition zone at 1 mg/ml after 24 hrs by cup diffusion method (reference value: 16 mm); conditions: ATCC 9027, 24 h, read-out: DIZ
Candida albicans [3] = experiment: Antifungal activity against Candida albicans ATCC 2091 assessed as diameter of inhibition zone at 1 mg/ml after 48 hrs by cup diffusion method (reference value: 22 mm); conditions: ATCC 2091, 48 h, read-out: DIZ
Pseudomonas aeruginosa [4] = experiment: Antibacterial activity against Pseudomonas aeruginosa ATCC 9027 after 24 hrs by two-fold serial dilution method; conditions: ATCC 9027, 24 h
Procedure, shortened: (§1)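 Two-fold serial broth dilution in sterile nutrient broth at 500, 250, 125, 62.5, 31.25, 15.63, 7.82 and 3.91 µg/ml, with dimethylformamide ≤2.5%. Organisms were pre-grown 24 h in broth, and 0.1 ml inoculum was added per 5 ml tube. Tubes were incubated at 37°C, 24 h for bacteria and 48 h for fungi. MIC was taken as the lowest concentration giving no turbidity.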

Staphylococcus aureus = experiment: Antibacterial activity against Staphylococcus aureus ATCC 6538P assessed as diameter of inhibition zone at 1 mg/ml after 24 hrs by cup diffusion method (reference value: 15 mm); conditions: read-out: DIZ
Shigella flexneri [5] = experiment: Antibacterial activity against Shigella flexneri ATCC 15391 after 24 hrs by two-fold serial dilution method; conditions: ATCC 15391, 24 h; procedure, shortened: as §1
Shigella flexneri [6] = experiment: Antibacterial activity against Shigella flexneri ATCC 15391 after 24 hrs by two-fold serial dilution method relative to ofloxacin
Candida albicans [7] = experiment: Antifungal activity against Candida albicans ATCC 2091 after 48 hrs by two-fold serial dilution method; conditions: ATCC 2091, 48 h; procedure, shortened: as §1
Candida albicans [8] = experiment: Antifungal activity against Candida albicans ATCC 2091 after 48 hrs by two-fold serial dilution method relative to clotrimazole
HOP-92 = experiment: Cytotoxicity against human HOP92 cells assessed as growth inhibition at 10 uM; conditions: read-out: GI

Row | MIC (Pseudomonas aeruginosa [4]) [µg/mL] | MIC (Shigella flexneri [5]) [µg/mL] | MIC (Candida albicans [7]) [µg/mL] | SMILES | zone of inhibition at 1000 µg/mL (Shigella flexneri [1]) [mm] | zone of inhibition at 1000 µg/mL (Pseudomonas aeruginosa [2]) [mm] | zone of inhibition at 1000 µg/mL (Candida albicans [3]) [mm] | zone of inhibition at 1000 µg/mL (Staphylococcus aureus) [mm] | Activity (Shigella flexneri [6]) [%] | Activity (Candida albicans [8]) [%] | inhibition of growth at 10 µM (HOP-92) [%]
1 | 125 (≈ 331 µM) | – | – | Cn1c(-n2[nH]c3c(c2=O)C(=O)CC(=O)O3)nc(-c2ccccc2)c(C#N)c1=O | 17 | 19 | 22 | 15 | – | – | –
2 | – | – | – | N#Cc1c(Cl)nc(SCC2CO2)nc1-c1ccco1 (stereo not given) | 18 | 17 | 22 | 15 | – | – | –
3 | – | – | – | N#Cc1c(-c2ccc([N+](=O)[O-])cc2)nc(SCC2CO2)[nH]c1=O (stereo not given) | 17 | 17 | 22 | 15 | – | – | –
4 | – | – | – | Cn1c(-n2[nH]c3c(c2=O)C(=O)CC(=O)O3)nc(-c2ccco2)c(C#N)c1=O | 17 | 16 | 22 | 15 | – | – | –
5 | – | 125 (≈ 319 µM) | – | COc1ccc(NC(=O)CSc2nc(-c3ccccc3)c(C#N)c(=O)[nH]2)cc1 | 20 | 16 | 22 | 15 | 60 | – | –
6 | – | – | – | N#Cc1c(N2CCOCC2)nc(=S)[nH]c1-c1ccc([N+](=O)[O-])cc1 | 18 | 16 | 22 | 15 | – | – | –
7 | 125 (≈ 290 µM) | – | 125 (≈ 290 µM) | N#Cc1c(-c2ccco2)nc(SCC(O)CN2CCOCC2)nc1N1CCOCC1 (stereo not given) | 17 | 18 | 25 | 15 | – | 60 | –
8 | – | – | – | Cn1c(N2CCN(Cc3ccccc3)CC2)nc(-c2ccco2)c(C#N)c1=O | 17 | 17 | 22 | 15 | – | – | –
9 | – | – | – | N#Cc1c(-c2ccccc2)nc(SCC(O)CN2CCOCC2)[nH]c1=O (stereo not given) | 18 | 16 | 22 | 15 | – | – | –
10 | – | – | 12.5 (≈ 36.2 µM) | Clc1ccccc1C(c1ccccc1)(c1ccccc1)n1ccnc1 [CLOTRIMAZOLE] | – | – | 40 | – | – | – | –
11 | – | 125 (≈ 327 µM) | – | COc1ccc(NC(=O)CSc2nc(-c3ccco3)c(C#N)c(=O)[nH]2)cc1 | 20 | 16 | 23 | 15 | 60 | – | –
12 | – | – | – | N#Cc1c(-c2ccco2)nc(SCC2CO2)nc1N1CCOCC1 (stereo not given) | 17 | 16 | 22 | 15 | – | – | –
13 | 125 (≈ 297 µM) | – | 125 (≈ 297 µM) | CCOC(=O)CC(=N)N(NC(=O)CC#N)c1nc(-c2ccccc2)c(C#N)c(=O)n1C | – | – | – | – | – | 60 | –
14 | – | – | – | N#Cc1c(-c2ccco2)nc(SCC(O)CN2CCOCC2)[nH]c1=O (stereo not given) | 18 | 16 | 22 | 15 | – | – | –
15 | – | 125 (≈ 438 µM) | – | N#Cc1c(-c2ccccc2)nc(SCC2CO2)[nH]c1=O (stereo not given) | 22 | 16 | 22 | 15 | – | – | 41.5
16 | 1.95 (≈ 5.4 µM) | 7.81 (≈ 21.6 µM) | – | CC1COc2c(N3CCN(C)CC3)c(F)cc3c(=O)c(C(=O)O)cn1c23 (stereo not given) [OFLOXACIN] | 32 | 43 | – | 43 | – | – | –
17 | – | – | – | N#Cc1c(Cl)nc(=S)[nH]c1-c1ccc([N+](=O)[O-])cc1 | 17 | 16 | 22 | 15 | – | – | –
18 | – | – | – | Cn1c(=O)c(C#N)c(-c2ccccc2)n2c(CC#N)nnc12 | 19 | 17 | 22 | 15 | – | – | –
